Results: ChEMBL document CHEMBL1123879, “Synthesis and antiarrhythmic activity of novel 3-alkyl-1-[omega-[4-[(alkylsulfonyl)amino]phenyl]-omega- hydroxyalkyl]-1H-imidazolium salts and related compounds” (J Med Chem, 1987)

Assays:
Canis familiaris [1] = organism: Canis familiaris; assay: (§1) Concentration that causes 20% increase in ADP95 (action potential duration at 95% repolarization) was determined on isolated canine cardiac Purkinje fibers; type: functional; settings: Canis lupus familiaris; Purkinje fiber
Outline: (§2)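 Canine cardiac Purkinje fibres in gassed physiological saline (95% O2–5% CO2, pH 7.35–7.40) at 36 ± 0.5 °C. Paced at 1.0 Hz with 2 ms pulses at twice diastolic threshold. Intracellular microelectrode recording after up to 1 h of stabilisation; 30 min exposure per concentration; one compound per fibre, with vehicle controls. Readout is concentration giving a 20% change in APD95, or maximal APD95 change; log mean with 90% CI when n > 2.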

Canis familiaris [2] = organism: Canis familiaris; assay: (§3) Concentration that causes 20% increase in functional refractory period (FRP) was determined on isolated canine ventricular muscle fibers; set-up: species or system Canis lupus familiaris, Muscle tissue
Outline: (§4)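 Canine right ventricular papillary muscle strips superfused with O2/CO2-gassed saline at 36 ± 0.5 °C. Bipolar electrogram recording. Stimulated at 4× diastolic threshold (2 ms pulses), equilibrated 60 min. FRP measured at 1000 ms cycle length by S2 after every tenth S1 at shortening intervals. Cumulative concentrations; one compound per strip, with vehicle controls. Readout is concentration giving a 20% FRP change, or maximal change; log mean with 90% CI when n > 2.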

Canis familiaris [3] = organism: Canis familiaris; assay: Maximum observed change in ADP95 from control value was determined in isolated canine cardiac uM; type: functional; outline: as §2
Canis familiaris [4] = organism: Canis familiaris; assay: Maximum observed change in FRP from control was determined in isolated canine ventricular muscle fibers at a concentration of 100 uM; type: functional, Canis lupus familiaris, Muscle tissue; outline: as §4
Canis familiaris [5] = organism: Canis familiaris; assay: as §1; type: functional, Canis lupus familiaris, Purkinje fiber; outline: as §2
Canis familiaris [6] = assay: In vivo antiarrhythmic efficacy in a programmed electrical stimulation (PES) model of mongrel dogs expressed as minimum effect dose (iv) at iv dose range of 0.1-30 mg/kg.; type: functional, Canis lupus familiaris, Heart
Outline: (§5)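 Mongrel dogs (8–17 kg) with two-stage LAD occlusion 24 h earlier, anesthetized with thiopental 15 mg/kg and ventilated; open chest. PES induces SVT/VF; two control arrhythmias 30 min apart. Compound given as 10-min iv infusion, PES repeated 20 min later, dose escalated while still inducible; noninducibility counts as effective. HR and BP reported as % change at effective dose, mean ± SEM.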

Canis familiaris [7] = assay: In vivo antiarrhythmic efficacy in a PES model of mongrel dog expressed as percent change in heart rate at iv dose range of 0.1-30 mg/kg.; type: functional, Canis lupus familiaris; outline: as §5
Canis familiaris [8] = assay: In vivo antiarrhythmic efficacy in a PES model of mongrel dog expressed as percent change in blood pressure at iv dose range of 0.1-30 mg/kg.; type: functional, Canis lupus familiaris; outline: as §5
Canis familiaris [9] = organism: Canis familiaris; assay: Concentration that causes 20% increase in functional refractory period (FRP) was determined on isolated canine ventricular muscle fibers;range is 3.7-162; set-up: species or system Canis lupus familiaris, Muscle tissue; outline: as §4
Canis familiaris [10] = assay: In vivo intraduodenal activity in mongrel dogs was assessed by percent change in heart rate at active dose of 10 mg/kg, administered intradermally; type: functional, Canis lupus familiaris; settings: in the assay text read “intraduodenally” for “intradermally”
Outline: (§6)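 Healthy dogs (8–20 kg) of either sex, pentobarbital 30 mg/kg iv, ventilated, temperature held at 36 ± 0.5 °C. Compound given intraduodenally as suspension in 0.5% tragacanth. HR, BP and FRP measured at 45 min postdose; second dose if FRP/conduction change below 12%. Active dose means FRP change ≥ 12%; HR and BP given as % change, mean ± SEM.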

Canis familiaris [11] = assay: In vivo intraduodenal activity in mongrel dogs was assessed by percent change in blood pressure at active dose of 10 mg/kg, administered intradermally; type: functional, Canis lupus familiaris, Artery; settings: in the assay text read “intraduodenally” for “intradermally”; outline: as §6
Canis familiaris [12] = assay: In vivo antiarrhythmic efficacy in a programmed electrical stimulation (PES) model of mongrel dogs reported as number of animals effective at dose range of 0.1-30 mg/kg.; type: functional, Canis lupus familiaris, Heart; outline: as §5
Canis familiaris [13] = organism: Canis familiaris; assay: Concentration that causes 20% increase in ADP95 (action potential duration at 95% repolarization) was determined on isolated canine cardiac Purkinje fibers;range is 11.2-18.6; type: functional, Canis lupus familiaris, Purkinje fiber; outline: as §2
Canis familiaris [14] = assay: In vivo intraduodenal activity in mongrel dogs was assessed by % change in heart rate (10 mg/kg administered intradermally); type: functional, Canis lupus familiaris; settings: in the assay text read “intraduodenally” for “intradermally”; outline: as §6
Canis familiaris [15] = assay: In vivo intraduodenal activity in mongrel dogs was assessed by % change in blood pressure (10 mg/kg administered intradermally); type: functional, Canis lupus familiaris, Artery; settings: in the assay text read “intraduodenally” for “intradermally”; outline: as §6
Canis familiaris [16] = organism: Canis familiaris; assay: as §3; settings: Canis lupus familiaris; Muscle tissue; outline: as §4
Canis familiaris [17] = assay: In vivo antiarrhythmic efficacy in a programmed electrical stimulation (PES) model of mongrel dogs expressed as percent change in blood pressure at iv dose range of 0.3-10 mg/kg.; type: functional, Canis lupus familiaris; outline: as §5
Canis familiaris [18] = assay: In vivo antiarrhythmic efficacy in a programmed electrical stimulation (PES) model of mongrel dogs expressed as percent change in heart rate at iv dose range of 0.3-10 mg/kg.; type: functional, Canis lupus familiaris; outline: as §5
[19] = molecular target: Adrenergic receptor beta (Canis familiaris); assay: Concentration effective against displacing [3H]dihydroalprenolol from beta adrenergic receptor from canine ventricular tissue
Canis familiaris [20] = assay: In vivo antiarrhythmic efficacy in a programmed electrical stimulation (PES) model of mongrel dogs expressed as minimum effect dose (iv) at iv dose range of 0.3-10 mg/kg.; type: functional, Canis lupus familiaris, Heart; outline: as §5
Canis familiaris [21] = assay: In vivo antiarrhythmic efficacy in a programmed electrical stimulation (PES) model of mongrel dogs reported as number of animals effective at dose range of 0.3-10 mg/kg.; type: functional, Canis lupus familiaris, Heart; outline: as §5
Canis familiaris [22] = assay: In vivo intraduodenal activity in mongrel dogs was assessed by percent change in blood pressure at active dose of 30 mg/kg, administered intradermally; type: functional, Canis lupus familiaris, Artery; settings: in the assay text read “intraduodenally” for “intradermally”; outline: as §6
Canis familiaris [23] = assay: In vivo antiarrhythmic efficacy in PES model of mongrel dogs expressed as percent change in blood pressure at iv dose range of 0.1-10 mg/kg.; type: functional, Canis lupus familiaris; settings: in the assay text read “1.0-10 mg/kg” for “0.1-10 mg/kg”; outline: as §5
Canis familiaris [24] = assay: In vivo antiarrhythmic efficacy in a programmed electrical stimulation (PES) model of mongrel dogs reported as number of animals effective at dose range of 0.1-10 mg/kg.; type: functional, Canis lupus familiaris, Heart; outline: as §5
Canis familiaris [25] = assay: In vivo intraduodenal activity in mongrel dogs was assessed by percent change in heart rate at active dose of 30 mg/kg, administered intradermally; type: functional, Canis lupus familiaris; settings: in the assay text read “intraduodenally” for “intradermally”; outline: as §6
Canis familiaris [26] = assay: In vivo antiarrhythmic efficacy in a programmed electrical stimulation (PES) model of mongrel dogs expressed as minimum effect dose (iv) at iv dose range of 0.1-10 mg/kg.; type: functional, Canis lupus familiaris, Heart; outline: as §5

Compound	Activity (Canis familiaris [1])	Activity (Canis familiaris [2]) [µM]	Max delta FRP (Canis familiaris [4]) [%]	Activity (Canis familiaris [5]) [µM]	Max delta APD95 (Canis familiaris [3]) [%]	also measured
Cc1c(C)[n+](C)c(C)n1CC(=O)c1ccc(NS(C)(=O)=O)cc1.[Cl-]	Not recorded	15.8	26			Max delta APD95 (Canis familiaris [3]; Canis lupus familiaris): Minimal effects
CCS(=O)(=O)Nc1ccc(C(=O)Cn2cc[n+](C)c2)cc1.[Cl-]		40	26	29	33	
CC(C)NCC(O)c1ccc(NS(C)(=O)=O)cc1.Cl (stereo unspecified) [SOTALOL HYDROCHLORIDE]			23		48	Mean effective dose (Canis familiaris [6]): 1.4; Change (Canis familiaris [7]): -23%; Change (Canis familiaris [8]): -23%; Activity (Canis familiaris [9]): 24.7 µM; Change (Canis familiaris [10]): -11%; Change (Canis familiaris [11]): 8%; No. of animals (Canis familiaris [12]): 3; Activity (Canis familiaris [13]): 14.4 µM
Cc1c(C)[n+](C)c(C)n1CC(O)c1ccc(NS(C)(=O)=O)cc1.[Cl-] (stereo unspecified)	Not recorded	2.5	29		13	Heart rate (Canis familiaris [14]): -12%; Blood pressure (Canis familiaris [15]): 19%
C[n+]1ccn(C[C@@H](O)c2ccc(NS(C)(=O)=O)cc2)c1.[Cl-]		7.5	31	0.7	74	
C[n+]1ccn(C[C@H](O)c2ccc(NS(C)(=O)=O)cc2)c1.[Cl-]		14	25	0.3	58	
Cc1n(CC(=O)c2ccc(NS(C)(=O)=O)cc2)cc[n+]1C.[Cl-]		14.7	32	24.8	33	
C[n+]1ccn(CCCc2ccc(NS(C)(=O)=O)cc2)c1.O=P([O-])(O)O			13	7.2	47	Activity (Canis familiaris [16]): Not recorded
CC[n+]1ccn(CC(O)c2ccc(NS(C)(=O)=O)cc2)c1.[Cl-] (stereo unspecified)		28.2	26	6.2	65	
C[n+]1ccn(CC(O)c2ccc(NS(C)(=O)=O)cc2)c1.[Cl-] (stereo unspecified)		5.9	31	1.6	50	Blood pressure (Canis familiaris [17]): 0%; Heart rate (Canis familiaris [18]): -23%; Heart rate (Canis familiaris [14]): -10%; IC50 [19]: 2350 µM; Blood pressure (Canis familiaris [15]): 5%; Min effective dose (Canis familiaris [20]): 6.5; No. effective (Canis familiaris [21]): 2
C[n+]1ccn(CC(=O)c2ccc(NS(=O)(=O)C(F)(F)F)cc2)c1	Not recorded					Activity (Canis familiaris [16]): Not recorded; Max delta APD95 (Canis familiaris [3]; Canis lupus familiaris): Minimal effects; Max delta FRP (Canis familiaris [4]; Canis lupus familiaris, Muscle tissue): Minimal effects
CC(C)[n+]1ccn(CC(O)c2ccc(NS(C)(=O)=O)cc2)c1 (stereo unspecified)	Not recorded					Activity (Canis familiaris [16]): Not recorded; Max delta APD95 (Canis familiaris [3]; Canis lupus familiaris): Minimal effects
C[n+]1ccn(CCc2ccc(NS(C)(=O)=O)cc2)c1.[I-]		10	24	2.6	45	Blood pressure (Canis familiaris [22]): 3%; Blood pressure (Canis familiaris [23]): 13%; No. effective (Canis familiaris [24]): 2; Heart rate (Canis familiaris [25]): -13%; Min effective dose (Canis familiaris [26]): 6.5
